Source: BindingDB's records for doi:10.1016/j.bmc.2018.07.042 (Human Biomolecular Research Institute, 2018)

The compounds below were run against T1, Cellular tumor antigen p53 (Homo sapiens, UniProt P04637) (assay: Activation of p53 in human MCF7 cell lysates assessed as increase in total p53 protein level by Western blot analysis).
T1 sequence (P04637 whole entry): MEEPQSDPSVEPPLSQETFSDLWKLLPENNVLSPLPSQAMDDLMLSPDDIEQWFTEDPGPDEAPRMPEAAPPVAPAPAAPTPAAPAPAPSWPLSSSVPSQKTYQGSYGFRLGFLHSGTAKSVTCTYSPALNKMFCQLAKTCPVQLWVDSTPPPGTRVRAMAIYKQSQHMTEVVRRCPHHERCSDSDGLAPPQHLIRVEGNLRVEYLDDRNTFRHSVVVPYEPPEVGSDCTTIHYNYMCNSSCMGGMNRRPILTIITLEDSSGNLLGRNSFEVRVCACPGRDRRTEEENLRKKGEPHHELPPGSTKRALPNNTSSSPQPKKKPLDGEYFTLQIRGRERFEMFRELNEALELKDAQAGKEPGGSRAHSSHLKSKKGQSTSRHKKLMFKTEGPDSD

**Q.** `CN1CCN(S(=O)(=O)c2ccc(N3CCCC3=O)cc2)c2ccccc21` was tested. Which EC50 did it give?
**A.** 18 nM

What follows are compounds tested against T1, Cellular tumor antigen p53 (assay: Induction of p53 transcriptional activity (unknown origin) expressed in HEK293 cells coexpressing TK-driven Rluc after 20 to 22 hrs by luciferase reporter gene assay).
Procedure, shortened: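 Transient transfection of HEK-293 cells with a p53-Luc vector (13x p53-binding consensus response element) plus TK-driven Renilla luciferase for normalization. Protocol was as for the Wnt reporter, but final serum was 2.5%. Cells were treated or given DMSO for 20-22 h in triplicate. Firefly/Renilla signal relative to DMSO was fit by nonlinear regression for […].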

**Q.** How did the EC50 turn out when `O=S(=O)(c1ccc(-n2cncn2)cc1)N1CCCc2ccccc21` was run?
**A.** > 5000 nM

**Q.** How did the EC50 turn out when `O=C1CCCN1c1ccc(S(=O)(=O)N2CCCc3ccccc32)cc1` was run?
**A.** 12 nM

**Q.** For `COc1ccc2c(c1)N(C)CCN2S(=O)(=O)c1ccc(N2CCCC2=O)cc1`, which EC50 is on record?
**A.** 4 nM

**Q.** For `CN1CCN(S(=O)(=O)c2ccc(N3CCCC3=O)cc2)c2ccccc21`, which EC50 is on record?
**A.** 2 nM

**Q.** Which EC50 does the source give for `Cc1ccc2c(c1)CCCN2S(=O)(=O)c1ccc(N2CCCC2=O)cc1` here?
**A.** 4 nM

**Q.** How did the EC50 turn out when `CC(C)(C)c1ccc2c(c1)CCCN2S(=O)(=O)c1ccc(N2CCCC2=O)cc1` was run?
**A.** 152 nM

**Q.** How did the EC50 turn out when `CN1CCN(S(=O)(=O)c2ccc(N3CCC=N3)cc2)c2ccccc21` was run?
**A.** 74 nM

**Q.** With `CCCN(c1ccccc1)S(=O)(=O)c1ccc(N2CCCC2=O)cc1` as the compound, how does the EC50 read?
**A.** 158 nM

**Q.** How did the EC50 turn out when `CN1CCN(S(=O)(=O)c2ccc(N3CCCC3)cc2)c2ccccc21` was run?
**A.** 65 nM

**Q.** For `COc1ccc2c(c1)CCCN2S(=O)(=O)c1ccc(N2CCCC2=O)cc1`, which EC50 is on record?
**A.** 9 nM
